Data as given in ChEMBL document CHEMBL1759840, “2,3-Substituted quinoxalin-6-amine analogs as antiproliferatives: a structure-activity relationship study” (2011).
Calls of active or inactive are those of the source. The calls are words filed in the database; no cut-off is given here.

Test system: A549
Assay: Growth inhibition of human A549 cells at 20 uM after 72 hrs by alamar blue assay
Type: functional
Conditions: not given
Outline: (§1)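 Single-concentration screen at 20 μM with 72 h exposure across a panel of cancer lines: lung A549, pancreatic AsPC1, colon HT29, breast MDA-MB-231, prostate PC3, ovarian SKOV3 and bone U2OS. Growth inhibition read after 72 h.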

Row | SMILES | growth inhibition (GI)
1 | CC(=O)Nc1ccc2nc(-c3ccccc3)c(-c3ccccc3)nc2c1 | inactive
2 | O=C(Nc1ccccc1)Nc1ccc2nc(-c3ccccc3)c(-c3ccccc3)nc2c1 | inactive
3 | Cc1nc2ccc(NC(=O)N3CCCCC3)cc2nc1C | inactive
4 | S=C(Nc1ccccc1)Nc1ccc2nc(-c3ccccc3)c(-c3ccccc3)nc2c1 | inactive

Same assay, conditions: A549, 72 h, read-out: GI

Row | SMILES | inhibition of growth at 20 µM [%]
5 | O=C(Nc1ccccc1)Nc1ccc2nc(-c3ccco3)c(-c3ccco3)nc2c1 | 54.6
6 | S=C(Nc1ccccc1)Nc1ccc2nc(-c3ccco3)c(-c3ccco3)nc2c1 | 18
7 | O=C(Nc1ccc(F)cc1)Nc1ccc2nc(-c3ccco3)c(-c3ccco3)nc2c1 | > 100
8 | O=C(Nc1ccc2nc(-c3ccco3)c(-c3ccco3)nc2c1)NN1CCC(Cc2ccccc2)CC1 | 93.1
9 | O=C(Nc1ccc2nc(-c3ccco3)c(-c3ccco3)nc2c1)N1CCOCC1 | 39.7
10 | O=C(Nc1ccc(-c2ccccc2)cc1)Nc1ccc2nc(-c3ccco3)c(-c3ccco3)nc2c1 | 13.8
11 | Cc1nc2ccc(NC(=O)NN3CCC(Cc4ccccc4)CC3)cc2nc1C | 40.3
12 | O=C(Nc1ccc2nc(-c3ccccc3)c(-c3ccccc3)nc2c1)N1CCCC1 | 11

Test system: SK-OV-3
Assay: Growth inhibition of human SKOV3 cells at 20 uM after 72 hrs by alamar blue assay
Type: functional
Conditions: not given
Outline: as §1

Row | SMILES | growth inhibition (GI)
13 | S=C(Nc1ccccc1)Nc1ccc2nc(-c3ccco3)c(-c3ccco3)nc2c1 | inactive
14 | O=C(Nc1ccc(F)cc1)Nc1ccc2nc(-c3ccco3)c(-c3ccco3)nc2c1 | inactive
15 | O=C(Nc1ccc2nc(-c3ccco3)c(-c3ccco3)nc2c1)N1CCOCC1 | inactive
16 | CC(=O)Nc1ccc2nc(-c3ccccc3)c(-c3ccccc3)nc2c1 | inactive
17 | O=C(Nc1ccccc1)Nc1ccc2nc(-c3ccccc3)c(-c3ccccc3)nc2c1 | inactive
18 | O=C(Nc1ccc(-c2ccccc2)cc1)Nc1ccc2nc(-c3ccco3)c(-c3ccco3)nc2c1 | inactive
19 | Cc1nc2ccc(NC(=O)N3CCCCC3)cc2nc1C | inactive
20 | S=C(Nc1ccccc1)Nc1ccc2nc(-c3ccccc3)c(-c3ccccc3)nc2c1 | inactive

Same assay, conditions: SK-OV-3, 72 h, read-out: GI

Row | SMILES | inhibition of growth at 20 µM [%]
21 | O=C(Nc1ccccc1)Nc1ccc2nc(-c3ccco3)c(-c3ccco3)nc2c1 | 24.7
22 | O=C(Nc1ccc2nc(-c3ccco3)c(-c3ccco3)nc2c1)NN1CCC(Cc2ccccc2)CC1 | 47.6
23 | Cc1nc2ccc(NC(=O)NN3CCC(Cc4ccccc4)CC3)cc2nc1C | 8.9
24 | O=C(Nc1ccc2nc(-c3ccccc3)c(-c3ccccc3)nc2c1)N1CCCC1 | 18.5

Test system: MDA-MB-231
Assay: Growth inhibition of human MDA-MB-231 cells at 20 uM after 72 hrs by alamar blue assay
Type: functional
Conditions: not given
Outline: as §1

Row | SMILES | growth inhibition (GI)
25 | CC(=O)Nc1ccc2nc(-c3ccccc3)c(-c3ccccc3)nc2c1 | inactive
26 | O=C(Nc1ccccc1)Nc1ccc2nc(-c3ccccc3)c(-c3ccccc3)nc2c1 | inactive
27 | Cc1nc2ccc(NC(=O)N3CCCCC3)cc2nc1C | inactive
28 | S=C(Nc1ccccc1)Nc1ccc2nc(-c3ccccc3)c(-c3ccccc3)nc2c1 | inactive

Same assay, conditions: MDA-MB-231, 72 h, read-out: GI

Row | SMILES | inhibition of growth at 20 µM [%]
29 | O=C(Nc1ccccc1)Nc1ccc2nc(-c3ccco3)c(-c3ccco3)nc2c1 | 31.3
30 | S=C(Nc1ccccc1)Nc1ccc2nc(-c3ccco3)c(-c3ccco3)nc2c1 | 19.1
31 | O=C(Nc1ccc(F)cc1)Nc1ccc2nc(-c3ccco3)c(-c3ccco3)nc2c1 | 38.4
32 | O=C(Nc1ccc2nc(-c3ccco3)c(-c3ccco3)nc2c1)NN1CCC(Cc2ccccc2)CC1 | 90.8
33 | O=C(Nc1ccc2nc(-c3ccco3)c(-c3ccco3)nc2c1)N1CCOCC1 | 10.9
34 | O=C(Nc1ccc(-c2ccccc2)cc1)Nc1ccc2nc(-c3ccco3)c(-c3ccco3)nc2c1 | 50.2
35 | Cc1nc2ccc(NC(=O)NN3CCC(Cc4ccccc4)CC3)cc2nc1C | 12.4
36 | O=C(Nc1ccc2nc(-c3ccccc3)c(-c3ccccc3)nc2c1)N1CCCC1 | 16.7

Test system: PC-3
Assay: Growth inhibition of human PC3 cells at 20 uM after 72 hrs by alamar blue assay
Type: functional
Conditions: not given
Outline: as §1

Row | SMILES | growth inhibition (GI)
37 | CC(=O)Nc1ccc2nc(-c3ccccc3)c(-c3ccccc3)nc2c1 | inactive
38 | O=C(Nc1ccccc1)Nc1ccc2nc(-c3ccccc3)c(-c3ccccc3)nc2c1 | inactive
39 | Cc1nc2ccc(NC(=O)N3CCCCC3)cc2nc1C | inactive
40 | S=C(Nc1ccccc1)Nc1ccc2nc(-c3ccccc3)c(-c3ccccc3)nc2c1 | inactive

Same assay, conditions: PC-3, 72 h, read-out: GI

Row | SMILES | inhibition of growth at 20 µM [%]
41 | O=C(Nc1ccccc1)Nc1ccc2nc(-c3ccco3)c(-c3ccco3)nc2c1 | 70.6
42 | S=C(Nc1ccccc1)Nc1ccc2nc(-c3ccco3)c(-c3ccco3)nc2c1 | 56.8
43 | O=C(Nc1ccc(F)cc1)Nc1ccc2nc(-c3ccco3)c(-c3ccco3)nc2c1 | 90.7
44 | O=C(Nc1ccc2nc(-c3ccco3)c(-c3ccco3)nc2c1)NN1CCC(Cc2ccccc2)CC1 | > 100
45 | O=C(Nc1ccc2nc(-c3ccco3)c(-c3ccco3)nc2c1)N1CCOCC1 | 48.9
46 | O=C(Nc1ccc(-c2ccccc2)cc1)Nc1ccc2nc(-c3ccco3)c(-c3ccco3)nc2c1 | 88.5
47 | Cc1nc2ccc(NC(=O)NN3CCC(Cc4ccccc4)CC3)cc2nc1C | 30.6
48 | O=C(Nc1ccc2nc(-c3ccccc3)c(-c3ccccc3)nc2c1)N1CCCC1 | 56.9

Test system: HT-29
Assay: Growth inhibition of human HT-29 cells at 20 uM after 72 hrs by alamar blue assay
Type: functional
Conditions: not given
Outline: as §1

Row | SMILES | growth inhibition (GI)
49 | CC(=O)Nc1ccc2nc(-c3ccccc3)c(-c3ccccc3)nc2c1 | inactive
50 | O=C(Nc1ccccc1)Nc1ccc2nc(-c3ccccc3)c(-c3ccccc3)nc2c1 | inactive
51 | Cc1nc2ccc(NC(=O)N3CCCCC3)cc2nc1C | inactive
52 | O=C(Nc1ccc2nc(-c3ccccc3)c(-c3ccccc3)nc2c1)N1CCCC1 | inactive
53 | S=C(Nc1ccccc1)Nc1ccc2nc(-c3ccccc3)c(-c3ccccc3)nc2c1 | inactive

Same assay, conditions: HT-29, 72 h, read-out: GI

Row | SMILES | inhibition of growth at 20 µM [%]
54 | O=C(Nc1ccccc1)Nc1ccc2nc(-c3ccco3)c(-c3ccco3)nc2c1 | 52.1
55 | S=C(Nc1ccccc1)Nc1ccc2nc(-c3ccco3)c(-c3ccco3)nc2c1 | 26.1
56 | O=C(Nc1ccc(F)cc1)Nc1ccc2nc(-c3ccco3)c(-c3ccco3)nc2c1 | 74.2
57 | O=C(Nc1ccc2nc(-c3ccco3)c(-c3ccco3)nc2c1)NN1CCC(Cc2ccccc2)CC1 | 55.2
58 | O=C(Nc1ccc2nc(-c3ccco3)c(-c3ccco3)nc2c1)N1CCOCC1 | 19.4
59 | O=C(Nc1ccc(-c2ccccc2)cc1)Nc1ccc2nc(-c3ccco3)c(-c3ccco3)nc2c1 | 72.4
60 | Cc1nc2ccc(NC(=O)NN3CCC(Cc4ccccc4)CC3)cc2nc1C | 16.3

Test system: U2OS
Assay: Growth inhibition of human U2OS cells at 20 uM after 72 hrs by alamar blue assay
Type: functional
Conditions: not given
Outline: as §1

Row | SMILES | growth inhibition (GI)
61 | O=C(Nc1ccc2nc(-c3ccco3)c(-c3ccco3)nc2c1)N1CCOCC1 | inactive
62 | CC(=O)Nc1ccc2nc(-c3ccccc3)c(-c3ccccc3)nc2c1 | inactive
63 | O=C(Nc1ccccc1)Nc1ccc2nc(-c3ccccc3)c(-c3ccccc3)nc2c1 | inactive
64 | Cc1nc2ccc(NC(=O)N3CCCCC3)cc2nc1C | inactive
65 | S=C(Nc1ccccc1)Nc1ccc2nc(-c3ccccc3)c(-c3ccccc3)nc2c1 | inactive

Same assay, conditions: read-out: GI

Row | SMILES | inhibition of growth at 20 µM [%]
66 | O=C(Nc1ccccc1)Nc1ccc2nc(-c3ccco3)c(-c3ccco3)nc2c1 | 59.6
67 | S=C(Nc1ccccc1)Nc1ccc2nc(-c3ccco3)c(-c3ccco3)nc2c1 | 21.4
68 | O=C(Nc1ccc(F)cc1)Nc1ccc2nc(-c3ccco3)c(-c3ccco3)nc2c1 | 55.6
69 | O=C(Nc1ccc2nc(-c3ccco3)c(-c3ccco3)nc2c1)NN1CCC(Cc2ccccc2)CC1 | 80.3
70 | O=C(Nc1ccc(-c2ccccc2)cc1)Nc1ccc2nc(-c3ccco3)c(-c3ccco3)nc2c1 | 46.9
71 | Cc1nc2ccc(NC(=O)NN3CCC(Cc4ccccc4)CC3)cc2nc1C | 33.5
72 | O=C(Nc1ccc2nc(-c3ccccc3)c(-c3ccccc3)nc2c1)N1CCCC1 | 54.2

Test system: ASPC1
Assay: Growth inhibition of human AsPC1 cells at 20 uM after 72 hrs by alamar blue assay
Type: functional
Conditions: not given
Outline: as §1

Row | SMILES | growth inhibition (GI)
73 | S=C(Nc1ccccc1)Nc1ccc2nc(-c3ccco3)c(-c3ccco3)nc2c1 | inactive
74 | O=C(Nc1ccc2nc(-c3ccco3)c(-c3ccco3)nc2c1)N1CCOCC1 | inactive
75 | CC(=O)Nc1ccc2nc(-c3ccccc3)c(-c3ccccc3)nc2c1 | inactive
76 | O=C(Nc1ccccc1)Nc1ccc2nc(-c3ccccc3)c(-c3ccccc3)nc2c1 | inactive
77 | O=C(Nc1ccc(-c2ccccc2)cc1)Nc1ccc2nc(-c3ccco3)c(-c3ccco3)nc2c1 | inactive
78 | Cc1nc2ccc(NC(=O)NN3CCC(Cc4ccccc4)CC3)cc2nc1C | inactive
79 | Cc1nc2ccc(NC(=O)N3CCCCC3)cc2nc1C | inactive
80 | S=C(Nc1ccccc1)Nc1ccc2nc(-c3ccccc3)c(-c3ccccc3)nc2c1 | inactive

Same assay, conditions: ASPC1, 72 h, read-out: GI

Row | SMILES | inhibition of growth at 20 µM [%]
81 | O=C(Nc1ccccc1)Nc1ccc2nc(-c3ccco3)c(-c3ccco3)nc2c1 | 9.6
82 | O=C(Nc1ccc(F)cc1)Nc1ccc2nc(-c3ccco3)c(-c3ccco3)nc2c1 | > 100
83 | O=C(Nc1ccc2nc(-c3ccco3)c(-c3ccco3)nc2c1)NN1CCC(Cc2ccccc2)CC1 | > 100
84 | O=C(Nc1ccc2nc(-c3ccccc3)c(-c3ccccc3)nc2c1)N1CCCC1 | 29.4
